Assay results taken from ChEMBL document CHEMBL1949495, “Synthesis and cytotoxicity evaluation of biaryl-based chalcones and their potential in TNFα-induced nuclear factor-κB activation inhibition” (Eur J Med Chem, 2012).

Assays:
Type in all cases: functional, cell-based
SW480 = assay: Cytotoxicity against human SW480 cells assessed as total cell protein after 48 hrs by SRB assay; details: SW480, 48 h
In short: (§1)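 Cells kept in RPMI-1640 with 2 mM glutamine, 10% FBS, penicillin/streptomycin, 37 °C, 5% CO2. Seeded 5000 cells/well, grown 24 h, then serial dilutions from 10 mM DMSO stocks added in medium (final DMSO 0.5%), triplicate, 48 h. TCA fixation at 4 °C for 1 h, 0.4% SRB stain, dye solubilized in 10 mM Tris pH 10.4, OD 515 nm. IC50 by nonlinear regression of % control viability vs log concentration; experiments repeated at least twice.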

MCF7 = assay: Cytotoxicity against human MCF7 cells assessed as total cell protein after 48 hrs by SRB assay; details: MCF7, 48 h; in short: as §1
[1] = Cytotoxicity against human CNE2 cells assessed as total cell protein after 48 hrs by SRB assay; details: CNE-2, 48 h; in short: as §1
A549 = assay: Cytotoxicity against human A549 cells assessed as total cell protein after 48 hrs by SRB assay; details: A549, 48 h; in short: as §1
HepG2 = assay: Cytotoxicity against human HepG2 cells assessed as total cell protein after 48 hrs by SRB assay; details: HepG2, 48 h; in short: as §1

SMILES | IC50 (SW480) | IC50 (MCF7) | IC50 [1] | IC50 (A549) | IC50 (HepG2)
COc1cc(/C=C/C(=O)c2cccc(-c3cccc(F)c3)c2)ccc1O | 6.74 µM | 14.2 µM | 5.69 µM | 9.9 µM | 6.83 µM
O=C(/C=C/c1ccc(Cl)cc1)c1cccc(-c2cccc(F)c2)c1 | 16.9 µM | 18.2 µM | 9.06 µM | 15.4 µM | 10.4 µM
O=C(/C=C/c1cccc(Br)c1)c1cccc(-c2cccc(F)c2)c1 | 8.61 µM | 12.7 µM | 6.55 µM | 9.12 µM | 6.98 µM
COc1ccccc1/C=C/C(=O)c1cccc(-c2cccc(F)c2)c1 | 16.6 µM | 18.9 µM | 10.4 µM | 15.5 µM | 15.4 µM
COc1ccc(/C=C/C(=O)c2cccc(-c3cccc(F)c3)c2)cc1 | 4.51 µM | 3.08 µM | 0.74 µM | 2.44 µM | 1.72 µM
COc1ccc(/C=C/C(=O)c2cccc(-c3cccc(F)c3)c2)cc1OC | 2.97 µM | 4.62 µM | 0.77 µM | 1.94 µM | 1.17 µM
COc1cccc(/C=C/C(=O)c2cccc(-c3cccc(F)c3)c2)c1OC | 13.5 µM | 11.7 µM | 10 µM | 8.9 µM | 9.2 µM
O=C(/C=C/c1ccccc1Br)c1cccc(-c2cccc(F)c2)c1 | 14.8 µM | 20 µM | 8.91 µM | 12.4 µM | 12.8 µM
O=C(/C=C/c1ccc(Br)cc1)c1cccc(-c2cccc(F)c2)c1 | 18.2 µM | 18.3 µM | 10.5 µM | 19.8 µM | 9.92 µM
O=C(/C=C/c1cccc(-c2ccc(F)cc2)c1)c1ccc(F)cc1 | 13.5 µM | 14.1 µM | 7.39 µM | 12.2 µM | 12.3 µM
O=C(/C=C/c1cccc(-c2ccc(F)cc2)c1)c1ccc(O)cc1 | 12 µM | 10.8 µM | 5.51 µM | 8.36 µM | 5.12 µM
COc1ccc(/C=C/C(=O)c2ccc(N)c(-c3ccc(F)cc3)c2)cc1 | 7.23 µM | 7.58 µM | 1.6 µM | 4.31 µM | 3.75 µM
COc1ccc(/C=C/C(=O)c2ccc(NC(C)=O)c(-c3ccc(F)cc3)c2)cc1OC | 5.35 µM | 15 µM | 2.74 µM | 7.38 µM | 5.63 µM
COc1ccc(/C=C/C(=O)c2ccc(N)c(-c3ccc(F)cc3)c2)cc1OC | 6.64 µM | 15 µM | 3.51 µM | 8.63 µM | 3.78 µM
COc1ccc(/C=C/C(=O)c2ccc(N)c(-c3ccc(F)cc3)c2)c(OC)c1 | 12.4 µM | 10.8 µM | 6.29 µM | 14.4 µM | 7.74 µM
COc1ccc(OC)c(/C=C/C(=O)c2ccc(N)c(-c3ccc(F)cc3)c2)c1 | 7.83 µM | 8.92 µM | 6.71 µM | 7.04 µM | 4.01 µM
COc1cccc(/C=C/C(=O)c2ccc(N)c(-c3ccc(F)cc3)c2)c1OC | 12.5 µM | 13.3 µM | 11.3 µM | 13.3 µM | 7.37 µM

SMILES | IC50 (SW480) | IC50 (MCF7) | IC50 [1] | IC50 (A549) | IC50 (HepG2)
COc1cc(/C=C/C(=O)c2ccc(N)c(-c3ccc(F)cc3)c2)ccc1O | 8.35 µM | 10.5 µM | 5.75 µM | 12.2 µM | 4.3 µM
COc1cc(/C=C/C(=O)c2ccc(N)c(-c3ccc(F)cc3)c2)cc(OC)c1OC | 6.12 µM | 9.03 µM | 4.6 µM | 6.07 µM | 4.21 µM
Nc1ccc(C(=O)/C=C/c2ccc(O)c(F)c2)cc1-c1ccc(F)cc1 | 31.7 µM | 18.3 µM | 18.1 µM | 24.5 µM | 11.7 µM
COc1cc(/C=C/C(=O)c2ccc(N)c(-c3ccc(F)cc3)c2)cc(Br)c1O | 22.9 µM | 40.5 µM | 25.5 µM | > 50 µM | 4.73 µM
COc1ccc(/C=C/C(=O)c2ccc(N)c(-c3ccc(F)cc3)c2)cc1O |  |  |  | 0.94 µM | 
COc1ccc(-c2cc(C(=O)/C=C/c3ccc(F)cc3)ccc2N)cc1OC | 14.7 µM | 19.4 µM | 7.93 µM | 18 µM | 8.96 µM
COc1ccc(/C=C/C(=O)c2ccc(N)c(-c3ccc(OC)c(OC)c3)c2)c(OC)c1 | 9.3 µM | 6.49 µM | 8.34 µM | 2.21 µM | 2.13 µM
COc1ccc(OC)c(/C=C/C(=O)c2ccc(N)c(-c3ccc(OC)c(OC)c3)c2)c1 | 6.49 µM | 6.33 µM | 6.59 µM | 6.2 µM | 2.1 µM
COc1ccc(-c2cc(C(=O)/C=C/c3cccc(OC)c3OC)ccc2N)cc1OC | 8.33 µM | 10.2 µM | 6.6 µM | 6.54 µM | 5.36 µM
COc1ccc(-c2cc(C(=O)/C=C/c3cc(OC)c(OC)c(OC)c3)ccc2N)cc1OC | 5.63 µM | 6.58 µM | 4.33 µM | 4.62 µM | 2.68 µM
COc1ccc(/C=C/C(=O)c2cccc(Br)c2)cc1 |  |  |  | 34.2 µM | 
COc1ccc(/C=C/C(=O)c2cccc(Br)c2)cc1OC |  |  |  | 9.43 µM | 
COc1ccc(/C=C/C(=O)c2cccc(Br)c2)cc1O |  |  |  | 5.88 µM | 
COc1ccc(/C=C/C(=O)c2cccc(-c3ccc(F)cc3)c2)cc1 | 8.35 µM | 16.4 µM | 5.55 µM | 11.2 µM | 5.65 µM
COc1ccc(/C=C/C(=O)c2cccc(-c3ccc(F)cc3)c2)cc1OC | 6.49 µM | 11.6 µM | 5.55 µM | 11.8 µM | 5.37 µM
COc1ccc(/C=C/C(=O)c2cccc(-c3cccc(F)c3)c2)cc1O |  |  |  | 0.5 µM | 
COc1ccc(/C=C/C(=O)c2cccc(-c3ccc(F)nc3)c2)cc1O |  |  |  | 2.06 µM | 
